For assay [1], the target named is GluN1 S617 Gly-substituted GluN1/2A (Rattus norvegicus, UniProt P35439+Q00959, S617G). Type of assay: cell-based.
In the next assay the target is GluN1-N616G/2A (Rattus norvegicus, UniProt P35439+Q00959, N616G). Type of assay: cell-based.
Another assay deals with WT GluN1/2A (Rattus norvegicus, UniProt P35439+Q00959). Put plainly: Two-electrode voltage-clamp, steady-state block in Xenopus oocytes, WT receptor. Type of assay: cell-based. (Two-electrode voltage clamp holds a large cell at a set potential and records current.)
Assay [2] concerns the target GluN2A V617 Gly-substituted GluN1/2A (Rattus norvegicus, UniProt P35439+Q00959, V617G). Type of assay: cell-based. The following applies: 100 nM ArgTX-636, -60 mV. In a few lines:
(§1)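 Rat GluN1-1a and GluN2A cDNAs carrying Gly substitutions made by site-directed mutagenesis and sequence-verified. Xenopus oocytes were each injected with cRNA (1 ng GluN1, 10 ng GluN2A). Two-electrode voltage clamp at -60 mV in buffer of 115 mM NaCl, 2 mM KCl, 5 mM HEPES and 1.8 mM BaCl2, pH 7.6. Percent block of agonist-evoked steady-state current by 100 nM test compound. Mean + SEM from 4–8 oocytes; ANOVA against WT.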

In assay [3] the target is GluN1 E621 Gly-substituted GluN1/2A (Rattus norvegicus, UniProt P35439+Q00959, E621G). The assay is classed as cell-based. The following applies: 100 nM ArgTX-636, -60 mV. The method, boiled down: as §1
In assay [4] the target is recombinant GluN1/2A receptors (Rattus norvegicus, UniProt P35439+Q00959). The assay is classed as cell-based.
In assay [5] the target is GluN2A N615 Gly-substituted GluN1/2A (Rattus norvegicus, UniProt P35439+Q00959, N615G). Type of assay: cell-based. The conditions noted are these: 100 nM ArgTX-636, -60 mV. In a few lines:
as §1

Assay [6] deals with GluN1/2A and GluN1/2B over GluN1/2C and GluN1/2D NMDAR subtypes. The conditions noted are these: ref [44]; [48]; cited from earlier work.
In the next assay the target is GluN1-I619G/2A (Rattus norvegicus, UniProt P35439+Q00959, I619G). Type of assay: cell-based. The method, boiled down:
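Xenopus oocytes were injected with cRNA for rat GluN1-1a I619G (site-directed mutant, sequence-verified) at 1 ng and WT GluN2A at 10 ng per oocyte. Two-electrode voltage clamp at -60 mV in buffer of 115 mM NaCl, 2 mM KCl, 5 mM HEPES and 1.8 mM BaCl2, pH 7.6. Percent steady-state block of agonist-evoked current by 100 nM test compound or 0.5 mM Mg2+. Mean + SEM from 4–8 oocytes; ANOVA against WT.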

Assay [7] has as its target GluN2A N614 Gly-substituted GluN1/2A (Rattus norvegicus, UniProt P35439+Q00959, N614G). The assay is classed as cell-based. The conditions noted are these: 100 nM ArgTX-636, -60 mV. In a few lines:
as §1

For assay [8], the target named is GluN2A S616 Gly-substituted GluN1/2A (Rattus norvegicus, UniProt P35439+Q00959, S616G). The assay is classed as cell-based. The conditions noted are these: 100 nM ArgTX-636, -60 mV. In a few lines: as §1
Setting [9] is: holding potential -80 mV, Glu 100 μM, Gly 50 μM, HEK293.

Read-outs that look alike come from different tables or passages of the source.

Chain of recombinant GluN1/2A receptors (Q00959 23-1464, other chains not shown): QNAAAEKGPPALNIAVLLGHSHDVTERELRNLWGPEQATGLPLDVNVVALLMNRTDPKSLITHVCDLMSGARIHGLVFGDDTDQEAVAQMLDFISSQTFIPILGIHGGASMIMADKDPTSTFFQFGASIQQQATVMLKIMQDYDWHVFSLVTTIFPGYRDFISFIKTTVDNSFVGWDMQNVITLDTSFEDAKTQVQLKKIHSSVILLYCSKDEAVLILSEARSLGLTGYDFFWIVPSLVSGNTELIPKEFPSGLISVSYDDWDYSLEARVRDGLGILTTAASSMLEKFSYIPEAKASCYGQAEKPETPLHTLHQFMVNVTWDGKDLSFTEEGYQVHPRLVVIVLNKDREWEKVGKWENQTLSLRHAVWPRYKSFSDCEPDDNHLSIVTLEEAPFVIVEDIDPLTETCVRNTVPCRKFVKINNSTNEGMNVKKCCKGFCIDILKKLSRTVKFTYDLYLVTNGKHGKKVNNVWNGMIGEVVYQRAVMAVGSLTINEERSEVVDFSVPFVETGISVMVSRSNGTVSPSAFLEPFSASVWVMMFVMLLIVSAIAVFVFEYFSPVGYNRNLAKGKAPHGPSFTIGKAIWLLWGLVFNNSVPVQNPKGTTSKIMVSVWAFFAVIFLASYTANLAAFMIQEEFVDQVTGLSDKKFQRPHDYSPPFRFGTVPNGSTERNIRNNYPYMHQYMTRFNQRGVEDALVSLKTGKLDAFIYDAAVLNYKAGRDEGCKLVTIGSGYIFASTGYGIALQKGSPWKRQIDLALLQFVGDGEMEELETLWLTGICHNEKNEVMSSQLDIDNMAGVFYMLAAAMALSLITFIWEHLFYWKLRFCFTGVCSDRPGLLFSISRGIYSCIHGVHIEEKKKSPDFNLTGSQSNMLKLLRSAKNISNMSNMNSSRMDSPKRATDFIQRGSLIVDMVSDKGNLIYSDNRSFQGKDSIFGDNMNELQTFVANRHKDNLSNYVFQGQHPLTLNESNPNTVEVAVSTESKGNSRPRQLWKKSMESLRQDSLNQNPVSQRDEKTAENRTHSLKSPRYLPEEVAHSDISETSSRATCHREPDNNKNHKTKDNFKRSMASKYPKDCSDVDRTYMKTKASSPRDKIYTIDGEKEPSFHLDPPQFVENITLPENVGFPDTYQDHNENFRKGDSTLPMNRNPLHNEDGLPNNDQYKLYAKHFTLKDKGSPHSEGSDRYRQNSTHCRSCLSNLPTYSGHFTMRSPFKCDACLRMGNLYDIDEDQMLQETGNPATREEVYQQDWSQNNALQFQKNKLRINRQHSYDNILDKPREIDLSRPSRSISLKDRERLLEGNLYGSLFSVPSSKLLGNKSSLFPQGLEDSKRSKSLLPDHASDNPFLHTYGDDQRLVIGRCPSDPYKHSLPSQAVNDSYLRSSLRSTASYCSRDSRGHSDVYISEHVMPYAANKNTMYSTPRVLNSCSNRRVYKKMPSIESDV
Chain of GluN1-N616G/2A (Q00959 23-1464, other chains not shown): as above
Chain of WT GluN1/2A (Q00959 23-1464, other chains not shown): as above

Turning to `C[C@]12N[C@H](Cc3ccccc31)c1ccccc12` [MK-801, dizocilpine], the figures for the percent steady-state block result (in assay [1]; on GluN1-N616G/2A; on WT GluN1/2A) were “less than 40%”, “less than 40%” and 75%, respectively.

For `NC(=O)C[C@H](NC(=O)Cc1ccc(O)cc1O)C(=O)NCCCCCNCCCNCCCNC(=O)[C@@H](N)CCCN=C(N)N` [ArgTX-636, argiotoxin-636], the percent steady-state block was roughly 100% in assay [2]; “less than 15%” in assay [3]; roughly 100% in assay [5]; “less than 15%” in assay [1] (100 nM ArgTX-636, -60 mV, GluN1 S617G); “less than 15%” on GluN1-I619G/2A (100 nM ArgTX-636, -60 mV, GluN1 I619G); roughly 100% in assay [7]. Besides, the percent steady-state block at GluN1-N616G/2A (100 nM ArgTX-636, -60 mV, GluN1 N616G) was 78%; in assay [8], roughly 100%. The “decrease in dissociation rate over -60 to -100 mV” value in [4] (500 nM ArgTX-636, -60 to -100 mV range) is reported as “less than 2 fold”. Moreover, the “increase in rate of onset of block per 20-mV negative depolarization” value in [4] (500 nM ArgTX-636, membrane potential below -60 mV) is on record as “approximately 5 fold”. In addition, the “steady-state block of the current” value in assay [4] (500 nM ArgTX-636 for 6 s, 100 μM Glu, -80 mV) worked out at 96 ± 1%. Also, the “fold higher association rate constant compared to memantine” value in assay [4] (ArgTX-636 Kon vs literature memantine Kon) was “approximately 10 fold”. Further, the “association rate constant (Kon) with the open channel” value in assay [4] (setting [9]) is 4.4 ± 0.3 × 10^6 M^-1 s^-1. The “dissociation rate constant (Koff) with the open channel” value in assay [4] (setting [9]) came to 0.36 ± 0.09 s⁻¹. Besides, the “mechanism of block (trapping)” value in [4] (recovery after wash in absence of agonist, 500 nM ArgTX-636, -80 mV) is “trapping blocker”. Further, the “selectivity for GluN1/2A and GluN1/2B over GluN1/2C and GluN1/2D” value in [6] is “more than 20 fold”.

With `[Mg+2]` [Mg^2+], the percent steady-state block on GluN1-I619G/2A (0.5 mM Mg^2+, GluN1-I619G/2A) amounted to 53%; at GluN1-N616G/2A (0.5 mM Mg^2+, GluN1-N616G/2A), 28%; at WT GluN1/2A (0.5 mM Mg^2+, WT), 88%.

Source of the values: PMC4864154 (Journal of molecular biology, 2014).
